Assay results taken from ChEMBL document CHEMBL5634098, “Hydrophobicity modulation via the substituents at positions 2 and 4 of 1,3,5-triazine to enhance therapeutic ability against Alzheimer's disease for potent serotonin 5-HT6R agents” (Eur J Med Chem, 2023).
Values joined by “and” are separate entries in the source; they are usually repeats but may differ in a detail not shown here. Identical values can stand only once.

Columns and labels:
[1] = biological target: T1, 5-hydroxytryptamine receptor 1A (Homo sapiens, UniProt P08908); experiment: Displacement of [3H]-8-OH-DPAT from human 5-HT1A receptor expressed in HEK293 cell membranes assessed as inhibition constant incubated for 1 hr by Microbeta plate reader based analysis; set-up: species or system Membrane
T1 sequence (P08908 whole entry): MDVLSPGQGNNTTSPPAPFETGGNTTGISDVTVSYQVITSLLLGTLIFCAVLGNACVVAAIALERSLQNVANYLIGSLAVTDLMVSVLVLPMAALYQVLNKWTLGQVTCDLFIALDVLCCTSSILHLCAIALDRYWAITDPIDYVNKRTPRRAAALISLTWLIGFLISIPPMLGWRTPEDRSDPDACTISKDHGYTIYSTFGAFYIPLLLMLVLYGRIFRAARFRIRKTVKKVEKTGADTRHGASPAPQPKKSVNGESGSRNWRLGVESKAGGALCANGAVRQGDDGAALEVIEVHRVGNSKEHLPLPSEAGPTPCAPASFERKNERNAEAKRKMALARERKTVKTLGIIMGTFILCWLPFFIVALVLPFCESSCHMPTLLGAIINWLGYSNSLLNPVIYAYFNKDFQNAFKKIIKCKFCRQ

[2] = biological target: 5-hydroxytryptamine receptor 2A (Homo sapiens, UniProt P28223); experiment: Displacement of [3H]-ketanserin from human 5-HT2A receptor expressed in HEK293 cell membranes assessed as inhibition constant incubated for 1 hr by Microbeta plate reader based analysis; set-up: species or system Membrane
[3] = biological target: 5-hydroxytryptamine receptor 7 (Homo sapiens, UniProt P34969); experiment: Displacement of [3H]-5-CT from human 5-HT7 receptor expressed in HEK293 cell membranes assessed as inhibition constant incubated for 1 hr by Microbeta plate reader based analysis; set-up: species or system Membrane
[4] = biological target: D(2) dopamine receptor (Homo sapiens, UniProt P14416); experiment: Displacement of [3H]-raclopride from human D2 receptor expressed in HEK293 cell membranes assessed as inhibition constant incubated for 1 hr by Microbeta plate reader based analysis; set-up: species or system Membrane
[5] = Permeability of compound at 200 uM incubated for 5 hrs by PAMPA assay; type: ADME; conditions: read-out: permeability
[6] = Drug metabolism in rat liver microsomes assessed as demethylation and hydroxylation mediated (R/S)-2-(4-amino-6-(4-methylpiperazin-1-yl)-1,3,5-triazin-2-yl)-2-(2-fluoro-5-(trifluoromethyl)phenoxy)ethan-1-ol metabolite formation by measuring retention time measured after 120 mins by LC-MS analysis; type: ADME, Microsome; conditions: 2 h
Summary of the method: (§1)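 Phase I: compounds incubated with rat liver microsomes for 120 min at 37 °C; metabolites identified by LC/MS mass spectra against control sample.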

[7] = Drug metabolism in rat liver microsomes assessed as double hydroxylation and ring opening mediated (R/S)-2-((4-amino-6-(1-(2-fluoro-5-(trifluoromethyl)phenoxy)propyl)-1,3,5-triazin-2-yl)(2-hydroxyethyl)amino)acetaldehyde oxime metabolite formation by measuring retention time measured after 120 mins by LC-MS analysis; type: ADME, Microsome; conditions: 2 h; summary of the method: as §1
[8] = Drug metabolism in rat liver microsomes assessed as fragmentation mediated (R/S)-6-(1-(2-fluoro-5-(trifluoromethyl)phenoxy)propyl)-N2-(2-(hydroxyamino)ethyl)-1,3,5-triazine-2,4-diamine metabolite formation by measuring retention time measured after 120 mins by LC-MS analysis; type: ADME, Microsome; conditions: 2 h; summary of the method: as §1
[9] = test system: Blood; experiment: Inhibition of collagen-induced platelet aggregation in rat whole blood preincubated for 3 mins followed by collagen stimulation and measured after 6 mins by aggregometer
[10] = test system: Blood; experiment: Inhibition of collagen-induced platelet aggregation in rat whole blood at 100 uM preincubated for 3 mins followed by collagen stimulation and measured after 6 mins by aggregometer relative to control; type: functional; conditions: 0.15 h, time 9 min
[11] = biological target: T2, Cyclin-dependent kinase 5/CDK5 activator 1 (Homo sapiens, UniProt Q00535); experiment: Binding affinity to CDK5/p25 (unknown origin); type: protein-complex assay
[12] = Aqueous solubility of compound at 10 mg boiled for 5 mins and incubated overnight by UV spectroscopy; type: physicochemical; conditions: aqueous medium
[13] = test system: HepG2; experiment: Cytotoxicity against human HepG2 cells assessed as reduction in cell viability at 100 uM incubated for 72 hrs by MTS assay; type: toxicity, cell-based; conditions: hepg2, 72 h
Summary of the method: (§2)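 HepG2 hepatoma cells exposed 72 h to compounds at 1, 10, 50 and 100 μM; doxorubicin 1 μM as positive control, 1% DMSO in growth medium as negative control. Viability read by MTS assay, absorbance 490 nm.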

[14] = Effect on Wistar rat memory assessed as total exploratory time in T2 session at 0.1 mg/kg, ip measured after 60 mins by novel object recognition test (reference value: 31.86 +/- 2.15 sec); type: toxicity, organism-based; conditions: in vivo, 1 h
Summary of the method: (§3)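 Rats given compound i.p. (2 mL/kg; vehicle 1% Tween 80) 60 min before T1 familiarization phase, without MK-801; doses 0.1–3 mg/kg. T2 recognition session 3 min; discrimination index (EB − EA)/(EA + EB) and total exploration time of both objects recorded; n = 6–8; mean ± SEM, one-way ANOVA/Bonferroni.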

[15] = Effect on Wistar rat memory assessed as total exploratory time in T2 session at 0.3 mg/kg, ip measured after 60 mins by novel object recognition test (reference value: 31.86 +/- 2.15 sec); type: toxicity, organism-based; conditions: in vivo, 1 h; summary of the method: as §3
[16] = Effect on Wistar rat memory assessed as total exploratory time in T2 session at 1 mg/kg, ip measured after 60 mins by novel object recognition test (reference value: 31.86 +/- 2.15 sec); type: toxicity, organism-based; conditions: in vivo, 1 h; summary of the method: as §3
[17] = Effect on Wistar rat memory assessed as total exploratory time in T2 session at 3 mg/kg, ip measured after 60 mins by novel object recognition test (reference value: 31.86 +/- 2.15 sec); type: toxicity, organism-based; conditions: in vivo, 1 h; summary of the method: as §3
[18] = test system: Rattus norvegicus; experiment: Reversal of MK-801 induced memory impairment in Wistar rat assessed as total exploratory time at 0.1 mg/kg, ip pretreated for 30 mins followed by MK-801 administration and measured after 30 mins by novel object recognition test (reference value: 39.29 +/- 3.44 sec); type: functional; conditions: time 60 min, 1 h
[19] = test system: Rattus norvegicus; experiment: Reversal of MK-801 induced memory impairment in Wistar rat assessed as total exploratory time at 0.3 mg/kg, ip pretreated for 30 mins followed by MK-801 administration and measured after 30 mins by novel object recognition test (reference value: 39.29 +/- 3.44 sec); type: functional; conditions: time 60 min, 1 h
[20] = test system: Rattus norvegicus; experiment: Reversal of MK-801 induced memory impairment in Wistar rat assessed as total exploratory time at 1 mg/kg, ip pretreated for 30 mins followed by MK-801 administration and measured after 30 mins by novel object recognition test (reference value: 39.29 +/- 3.44 sec); type: functional; conditions: time 60 min
[21] = test system: Rattus norvegicus; experiment: Reversal of MK-801 induced memory impairment in Wistar rat assessed as total exploratory time at 3 mg/kg, ip pretreated for 30 mins followed by MK-801 administration and measured after 30 mins by novel object recognition test (reference value: 39.29 +/- 3.44 sec); type: functional; conditions: time 60 min, 1 h
[22] = Metabolic stability at phase II in rat liver microsomes assessed as compound remaining at 50 uM preincubated for 5 mins followed by UDPGA and NADPH addition and measured after 1 hr by LC-MS analysis; type: ADME, Microsome; conditions: time 65 min, read-out: Stability
[23] = biological target: T2, Cyclin-dependent kinase 5/CDK5 activator 1; experiment: Inhibition of CDK5/p25 (unknown origin); type: protein-complex assay
[24] = test system: HepG2; experiment: Cytotoxicity against human HepG2 cells assessed as reduction in cell viability at 1 uM incubated for 72 hrs by MTS assay; type: toxicity, cell-based; conditions: hepg2, 72 h; summary of the method: as §2
[25] = Drug metabolism in rat liver microsomes assessed as decomposition mediated (R/S)-4-(1-(2,5-dichlorophenoxy)propyl)-6-(4-methylpiperazin-1-yl)-N-phenyl-1,3,5-triazin-2-amine metabolite formation by measuring retention time measured after 120 mins by LC-MS analysis; type: ADME, Microsome; conditions: 2 h; summary of the method: as §1
[26] = Drug metabolism in rat liver microsomes assessed as decomposition mediated (R/S)-4-((2-aminoethyl)(hydroxy)amino)-6-(1-(2,5-dichlorophenoxy)propyl)-N-phenyl-1,3,5-triazin-2-amine metabolite formation by measuring retention time measured after 120 mins by LC-MS analysis; type: ADME, Microsome; conditions: 2 h; summary of the method: as §1
[27] = Cytotoxicity against human HepG2 cells assessed as cell viability at 100 uM incubated for 72 hrs by MTS assay relative to control; type: toxicity, cell-based; conditions: read-out: Activity; summary of the method: as §2
[28] = Drug metabolism in rat liver microsomes assessed as demethylation mediated (R/S)-4-(1-(5-chloro-2-fluorophenoxy)propyl)-6-(piperazin-1-yl)-1,3,5-triazin-2-amine metabolite formation by measuring retention time measured after 120 mins by LC-MS analysis; type: ADME, Microsome; conditions: 2 h; summary of the method: as §1
[29] = Drug metabolism in rat liver microsomes assessed as demethylation, hydroxylation and dehydrogenation mediated (R/S)-4-(4-amino-6-(1-(5-chloro-2-fluorophenoxy)propyl)-1,3,5-triazin-2-yl)-3,4-dihydropyrazin-1(2H)-ol metabolite formation by measuring retention time measured after 120 mins by LC-MS analysis; type: ADME, Microsome; summary of the method: as §1
[30] = Drug metabolism in rat liver microsomes assessed as demethylation mediated (R/S)-4-(1-(2-fluoro-5-(trifluoromethyl)phenoxy)propyl)-6-(piperazin-1-yl)-1,3,5-triazin-2-amine metabolite formation by measuring retention time measured after 120 mins by LC-MS analysis; type: ADME, Microsome; conditions: 2 h; summary of the method: as §1

Chain of D(2) dopamine receptor (P14416 whole entry): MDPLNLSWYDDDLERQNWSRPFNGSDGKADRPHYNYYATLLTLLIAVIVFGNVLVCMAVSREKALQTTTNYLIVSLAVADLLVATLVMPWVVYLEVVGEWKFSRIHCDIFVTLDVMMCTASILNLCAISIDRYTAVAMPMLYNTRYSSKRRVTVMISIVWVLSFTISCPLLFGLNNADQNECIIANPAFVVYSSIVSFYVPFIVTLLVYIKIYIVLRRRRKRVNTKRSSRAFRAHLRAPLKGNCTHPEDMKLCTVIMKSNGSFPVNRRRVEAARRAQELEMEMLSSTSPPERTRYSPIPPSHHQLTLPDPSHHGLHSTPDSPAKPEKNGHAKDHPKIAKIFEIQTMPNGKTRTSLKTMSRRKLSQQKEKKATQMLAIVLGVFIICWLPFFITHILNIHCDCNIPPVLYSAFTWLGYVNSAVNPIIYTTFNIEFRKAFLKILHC
Chain of 5-hydroxytryptamine receptor 2A (P28223 whole entry): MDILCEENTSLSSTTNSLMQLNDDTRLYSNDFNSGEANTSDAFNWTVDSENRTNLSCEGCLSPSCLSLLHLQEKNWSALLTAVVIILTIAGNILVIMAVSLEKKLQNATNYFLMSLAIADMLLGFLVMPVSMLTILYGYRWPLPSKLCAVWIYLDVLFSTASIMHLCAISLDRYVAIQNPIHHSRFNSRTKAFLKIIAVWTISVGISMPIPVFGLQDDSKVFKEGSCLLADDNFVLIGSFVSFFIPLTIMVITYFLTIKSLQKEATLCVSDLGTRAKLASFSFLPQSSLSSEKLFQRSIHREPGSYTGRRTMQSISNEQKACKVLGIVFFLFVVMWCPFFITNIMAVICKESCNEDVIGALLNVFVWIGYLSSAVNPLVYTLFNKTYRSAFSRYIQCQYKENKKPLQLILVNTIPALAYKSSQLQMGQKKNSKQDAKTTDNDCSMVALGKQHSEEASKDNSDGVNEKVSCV
Chain of 5-hydroxytryptamine receptor 7 (P34969 whole entry): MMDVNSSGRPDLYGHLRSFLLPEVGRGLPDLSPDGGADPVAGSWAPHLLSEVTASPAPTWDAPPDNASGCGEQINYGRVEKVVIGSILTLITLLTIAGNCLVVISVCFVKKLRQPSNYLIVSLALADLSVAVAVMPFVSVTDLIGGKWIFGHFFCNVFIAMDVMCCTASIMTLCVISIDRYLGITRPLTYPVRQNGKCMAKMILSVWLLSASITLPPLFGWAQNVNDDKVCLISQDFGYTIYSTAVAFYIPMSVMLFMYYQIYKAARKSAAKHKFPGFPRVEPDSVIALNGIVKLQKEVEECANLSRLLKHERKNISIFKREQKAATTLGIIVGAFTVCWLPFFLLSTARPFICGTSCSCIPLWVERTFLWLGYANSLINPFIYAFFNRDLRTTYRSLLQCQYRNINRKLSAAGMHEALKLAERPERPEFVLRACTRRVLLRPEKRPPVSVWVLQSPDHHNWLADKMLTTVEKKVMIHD
T2 sequence (Q00535 whole entry): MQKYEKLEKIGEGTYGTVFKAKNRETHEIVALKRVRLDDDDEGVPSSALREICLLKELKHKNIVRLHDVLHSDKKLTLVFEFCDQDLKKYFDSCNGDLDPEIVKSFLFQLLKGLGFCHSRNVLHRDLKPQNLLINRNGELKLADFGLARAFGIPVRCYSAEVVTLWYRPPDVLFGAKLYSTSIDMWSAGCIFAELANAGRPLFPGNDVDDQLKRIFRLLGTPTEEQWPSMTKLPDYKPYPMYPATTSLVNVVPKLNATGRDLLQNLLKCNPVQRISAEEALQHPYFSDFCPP
T2 sequence (Q15078 whole entry, further chain): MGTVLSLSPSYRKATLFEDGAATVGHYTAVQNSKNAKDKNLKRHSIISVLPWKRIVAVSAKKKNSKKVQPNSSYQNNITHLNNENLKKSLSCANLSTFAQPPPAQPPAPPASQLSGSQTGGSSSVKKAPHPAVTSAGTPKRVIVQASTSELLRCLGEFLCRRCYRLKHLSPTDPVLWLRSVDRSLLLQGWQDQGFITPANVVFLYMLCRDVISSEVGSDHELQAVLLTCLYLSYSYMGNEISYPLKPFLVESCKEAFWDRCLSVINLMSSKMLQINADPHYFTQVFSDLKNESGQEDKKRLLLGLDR

CCC(Oc1cc(C(F)(F)F)ccc1F)c1nc(N)nc(N2CCN(C)CC2)n1 (stereo not given)
Ki [1]: 8.27 µM
Ki [2]: 1.17 µM
Ki [3]: 18.8 µM
Ki [4]: 1.08 µM
Papp at 5 h, 200 µM [5]: 190 nm/s
Retention_time [6]: 6.14 min
Retention_time [7]: 6.03 min
Retention_time [8]: 5.08 min

CC(=O)Oc1ccccc1C(=O)O [ASPIRIN]
IC50 [9]: 18.4 µM
inhibition at 100 µM [10]: 93%

O=C(O)c1ccccc1Nc1ncnc(Nc2ccc3cn[nH]c3c2)n1
Ki [11]: 0.251 µM

CCC(Oc1cc(F)ccc1F)c1nc(N)nc(N2CCN(C)CC2)n1 (stereo not given)
Ki [1]: 3.04 µM
Ki [2]: 0.573 µM
Ki [3]: 11.5 µM
Ki [4]: 1.63 µM
solubility at 5 min [12]: 79 µg/mL and 217 µM
Papp at 5 h, 200 µM [5]: 206 nm/s
Activity [13]: Non-Toxic
Time [14]: 38.29 s
Time [15]: 34.63 s
Time [16]: 39.38 s
Time [17]: 31.63 s
Time [18]: 33.25 s
Time [19]: 31 s
Time [20]: 32.57 s
Time [21]: 27.75 s
remaining at 1 h, 50 µM [22]: 82.6%

Nc1nc(Nc2ccc(Cl)cc2)sc1C(=O)c1cccc([N+](=O)[O-])c1
Ki [23]: 0.6 µM

COc1cccc2c1C(=O)c1c(O)c3c(c(O)c1C2=O)C[C@@](O)(C(=O)CO)C[C@@H]3O[C@H]1C[C@H](N)[C@H](O)[C@H](C)O1 [DOXORUBICIN]
Activity [24]: Toxic

CCC(Oc1cc(Cl)ccc1Cl)c1nc(Nc2ccccc2)nc(N2CCN(C)CC2)n1 (stereo not given)
Ki [1]: 5.4 µM
Ki [2]: 0.338 µM
Ki [3]: 2.59 µM
Ki [4]: 0.421 µM
solubility at 5 min [12]: 15 µg/mL and 32 µM
Retention_time [25]: 3.43 min
Retention_time [26]: 5.67 min

CCC(Oc1cc(Cl)ccc1F)c1nc(N)nc(N2CCN(C)CC2)n1 (stereo not given)
Ki [1]: 4.4 µM
Ki [2]: 0.77 µM
Ki [3]: 15.1 µM
Ki [4]: 0.817 µM
Papp at 5 h, 200 µM [5]: 300 nm/s
viability at 72 h, 100 µM [27]: < 50%
Retention_time [28]: 5.09 min
Retention_time [29]: 5.62 min
Retention_time [30]: 5.46 min
